The values that follow come from BindingDB's records for doi:10.1021/acsmedchemlett.0c00208 (University of Bonn, 2020).

This assay deals with T1, N-arachidonyl glycine receptor (Homo sapiens, UniProt Q14330).
T1 sequence (Q14330 whole entry): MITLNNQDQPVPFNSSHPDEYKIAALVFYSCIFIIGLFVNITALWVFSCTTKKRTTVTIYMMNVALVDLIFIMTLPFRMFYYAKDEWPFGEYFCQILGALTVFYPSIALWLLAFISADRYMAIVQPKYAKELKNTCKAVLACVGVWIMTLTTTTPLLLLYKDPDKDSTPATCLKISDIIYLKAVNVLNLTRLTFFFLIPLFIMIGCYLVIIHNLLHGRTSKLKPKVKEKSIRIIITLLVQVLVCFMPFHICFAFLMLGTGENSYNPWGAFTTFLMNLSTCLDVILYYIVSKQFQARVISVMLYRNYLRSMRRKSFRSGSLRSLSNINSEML
As to the kind of experiment: […] at Prolink1-tagged human GPR18 receptor expressed in CHO cells assessed as […] by measuring 2-(3-(6-(4-chlorophenoxy)hexyloxy)benzylidene)-6,7-dihydro-2H-imidazo[2,1-b][1,3]thiazin-3(5H)-one IC50 at 1 uM after 90 mins by beta-galactosidase based topcount luminescence analysis. The procedure, abridged: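 Human GPR18 stably expressed in CHO cells, β-arrestin enzyme complementation. Antagonist concentration-inhibition curves run against a fixed 1 μM agonist stimulus. IC50 and maximal inhibition derived from curves; means of three independent experiments, each in duplicate.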

`Cn1c(=O)c2c(nc3n2CCCN3CCc2c[nH]c3ccccc23)n(C)c1=O` [9-(2-(1H-indol-3-yl)ethyl)-1,3-dimethyl-6,7,8,9-tetrahydropyrimido[1,2-a]purine-2,4(1H,3H)-dione]: the IC50 was 944 nM.

A word on the IC50: it is the point on the concentration scale where inhibition reaches its midpoint.
